Like-named read-outs stand apart in the source and are kept apart here.
Assays:
[1] = molecular target: extracellular domain of BTN3A1 (Homo sapiens, UniProt O00481); assay: Isothermal titration calorimetry, pAg binding to BTN3A1 extracellular domain; conditions: ITC at multiple temperatures (25°C, 15°C); 100μM protein, 2mM cHDMAPP
[2] = molecular target: BTN3A1 B30.2 charge reversal mutant (H378D, K393D, R412E, R418E, R469E) (Homo sapiens, UniProt O00481, H408D/K423D/R442E/R448E/R499E); assay: Isothermal titration calorimetry, B30.2 charge reversal mutant; type: binding; conditions: ITC; 25μM protein in cell, 500μM pAg in syringe
Sequence of BTN3A1 B30.2 charge reversal mutant (H378D, K393D, R412E, R418E, R469E) (O00481 322-513 H408D/K423D/R442E/R448E/R499E): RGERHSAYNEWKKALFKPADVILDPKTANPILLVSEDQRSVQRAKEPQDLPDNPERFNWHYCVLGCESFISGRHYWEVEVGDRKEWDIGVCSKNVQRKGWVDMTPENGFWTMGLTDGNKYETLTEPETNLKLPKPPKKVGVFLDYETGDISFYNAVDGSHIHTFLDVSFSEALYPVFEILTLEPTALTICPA

[3] = molecular target: G115 Vγ9Vδ2 TCR / BTN3A1 extracellular domain (Homo sapiens, UniProt O00481); type: binding; conditions: SPR; 1mM cHDMAPP co-injected
Sequence of G115 Vγ9Vδ2 TCR / BTN3A1 extracellular domain (O00481 30-254): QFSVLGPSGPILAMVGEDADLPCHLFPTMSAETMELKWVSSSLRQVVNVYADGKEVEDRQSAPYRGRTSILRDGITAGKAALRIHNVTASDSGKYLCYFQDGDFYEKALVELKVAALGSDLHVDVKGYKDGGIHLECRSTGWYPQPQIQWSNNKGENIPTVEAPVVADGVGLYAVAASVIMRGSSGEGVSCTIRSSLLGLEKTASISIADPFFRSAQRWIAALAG
How it was run: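 G115 Vγ9Vδ2 TCR was C-terminally biotinylated and multimerized at a 60:1 ratio onto streptavidin-conjugated AmDex polymers. Serial dilutions from 1 ug/ml to 0.03125 ug/ml were injected over immobilized […] BTN3A1, with murine T22 protein also immobilized.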

[4] = system: human Vγ9Vδ2 T cells; type: cell-based
How it was run: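 Target HEK cells had endogenous BTN3A silenced by shRNA and were transiently re-transfected with BTN3A isoforms or position-351 mutants. Cells were pretreated 2 h at 37°C with anti-CD277 agonist mAb 20.1 or zoledronate, washed extensively, then cocultured 4 h at 37°C with polyclonal Vγ9Vδ2 T cells in complete RPMI with 10 μM monensin and labelled anti-CD107a. Cells were then stained for Vδ2 TCR and read by flow cytometry.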

Sequence of extracellular domain of BTN3A1 (O00481 30-254 limits assumed): as the sequence (O00481 30-254) above

Compound | binding to the complete extracellular domain of BTN3A1 [1] | binding to B30.2 charge reversal mutant [2] | effect of co-injection on G115 AmDex TCR interaction with immobilized BTN3A1 [3] | Vγ9Vδ2 T cell stimulation (CD107a) ([4]; BTN3A-silenced cells re-expressing BTN3A1_H351R) | Vγ9Vδ2 T cell stimulation (CD107a) ([4]; BTN3A-silenced cells re-expressing BTN3A3_R351H)
C/C(=C\CCP(=O)(O)OP(=O)(O)O)CO [cHDMAPP, hydroxy-methyl-butyl-pyrophosphonate] | unable to detect binding | no detectable binding | did not alter observed interactions |  | 
O=P(O)(O)C(O)(Cn1ccnc1)P(=O)(O)O [zoledronate, Zoledronic acid monohydrate] |  |  |  | unable to mediate NBP induced stimulation | able to mediate NBP induced stimulation

Reference: PMC4028361 (Immunity, 2014)
